The values that follow come from ChEMBL document CHEMBL4261495, “Antitrypanosomal and antileishmanial activity of prenyl-1,2,3-triazoles” (Medchemcomm, 2017).

The test system of one series is Trypanosoma cruzi. Nature of the series: Antitrypanosomal activity against Trypanosoma cruzi strain CL Brener epimastigotes measured after 72 hrs by Neubauer chamber based cell counting method. The class given is functional, organism-based. In outline: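 CL-Brener epimastigotes were grown in BHT medium at 28 °C and seeded at 3-4 × 10^6 parasites/mL. Compound was added in DMSO (1% final) at 5-100 µg/mL, with benznidazole as positive control. After 72 h, parasites were counted in a Neubauer chamber and inhibition was taken relative to untreated growth. IC50 came from the inhibition-concentration plot. Triplicates were run; values average three independent experiments.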

In a further series the test system is Leishmania donovani. Put plainly: Antileishmanial activity against Leishmania donovani S1 promastigotes after 72 hrs by alamar blue assay. Conditions: S1, 72 h. Type of series: functional, organism-based. In outline: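 Leishmania donovani strain S1 promastigotes at 2×10^6 cells/mL were exposed to final concentrations of 40, 8 and 1.6 µg/mL. Plates were incubated 72 h at 26 °C, and growth was read by Alamar blue. Pentamidine and amphotericin B served as standards.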
For orientation: The colour change of resazurin is a common sign of viable cells or microbes.

In the next series the test system is Vero. Nature of the series: Cytotoxicity against African green monkey Vero cells at 20 uM after 2 days by neutral red uptake assay. The class given is cell-based. Conditions: chlorocebus sabaeus, 48 h.
Series [1] can be described thus: Octanol/water partition coefficient, log P of the compound. The class given is physicochemical.
Series [2] addresses Sterol 14-alpha demethylase (Trypanosoma cruzi (strain CL Brener), UniProt Q7Z1V1). Put plainly: Binding affinity to Trypanosoma cruzi CYP51 by spectrophotometric method. The method, boiled down: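 Spectral titration used 2 µM TcCYP51 in buffer A at 24 °C, scanned over 350-500 nm in tandem cuvettes. Ligand was added stepwise from 1 or 10 mM DMSO stocks until the spectral response peaked, with DMSO added to the reference cuvette. Apparent Kd came from fitting absorbance change against free ligand concentration to a rectangular hyperbola.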

Series [3] concerns the target Sterol 14-alpha demethylase (Trypanosoma cruzi (strain CL Brener)) (UniProt Q7Z1V1). Put plainly: Inhibition of Trypanosoma cruzi CYP51 assessed as residual enzyme activity at 100 uM using [3H]-MDL as substrate pretreated for 5 mins followed by NADPH addition by RP-HPLC analysis relative to control. In outline:
(§1)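 TcCYP51 was reconstituted with T. brucei CPR and DLPC (1:2:50 molar), preincubated 10 min at room temperature. The reaction held 1 µM enzyme and 50 µM [3H]-labelled/unlabelled 24-methylenedihydrolanosterol in 20 mM MOPS pH 7.4, 50 mM KCl, 5 mM MgCl2, 10% glycerol, isocitrate dehydrogenase and 25 mM isocitrate. Inhibitor (1-100 µM) was preincubated 5 min at 37 °C, then 5 µM NADPH started the reaction. Products were detected by radioactivity.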

The target is the same in series [4]. Put plainly: Inhibition of Trypanosoma cruzi CYP51 assessed as residual enzyme activity at 100 uM using [3H]-MDL as substrate pretreated for 10 mins followed by NADPH addition by RP-HPLC analysis relative to control. In outline: as §1

SMILES strings stand for the structures.

Sterol 14-alpha demethylase (Trypanosoma cruzi (strain CL Brener)), sequence (Q7Z1V1 whole entry, looked up): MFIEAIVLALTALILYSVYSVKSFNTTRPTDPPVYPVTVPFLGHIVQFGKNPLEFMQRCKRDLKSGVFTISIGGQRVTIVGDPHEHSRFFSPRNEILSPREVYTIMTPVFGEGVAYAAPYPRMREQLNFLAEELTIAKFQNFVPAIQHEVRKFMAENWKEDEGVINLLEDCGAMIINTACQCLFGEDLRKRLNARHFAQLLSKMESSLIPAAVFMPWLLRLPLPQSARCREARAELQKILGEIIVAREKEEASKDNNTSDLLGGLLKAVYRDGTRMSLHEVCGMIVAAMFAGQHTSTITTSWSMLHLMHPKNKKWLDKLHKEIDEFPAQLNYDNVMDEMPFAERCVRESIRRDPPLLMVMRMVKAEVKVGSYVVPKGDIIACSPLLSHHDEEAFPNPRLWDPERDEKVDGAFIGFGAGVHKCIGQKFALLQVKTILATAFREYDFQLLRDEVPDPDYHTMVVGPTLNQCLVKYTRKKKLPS
Sterol 14-alpha demethylase, sequence (Q7Z1V1 whole entry): as the sequence (Q7Z1V1 whole entry, looked up) above

For the molecule `CCCCCCCCc1cn(C/C=C(/C)CCC=C(C)C)nn1`, the IC50 (usually the concentration that gives 50% inhibition) in the series with Trypanosoma cruzi stood at 34 µM; in the series on Leishmania donovani it was 16 µM. The Activity entry with Vero was “Non-Toxic”. In series [1], the logP (as a rule, the decadic logarithm of the partition coefficient of the neutral form, usually between octanol and water) is 6.92.

In the case of `CCCCCc1cn(CC=C(C)C)nn1`, the IC50 with Trypanosoma cruzi and with Leishmania donovani was above 100 µM in each case. The Activity entry in the series on Vero is given as “Non-Toxic”. In addition, the logP in series [1] is 3.46.

As to `CC(C)=CCC/C(C)=C/CC/C(C)=C/Cn1cc(-c2ccccc2)nn1`, the IC50 in the series with Trypanosoma cruzi was 34 µM; in the series on Leishmania donovani, 48 µM. In addition, the Activity entry in the series on Vero is recorded as “Non-Toxic”. In addition, the logP in series [1] came to 6.95.

`COC(=O)c1cn(CC=C(C)C)nn1`: the IC50 in the series with Trypanosoma cruzi and in the series with Leishmania donovani was above 100 µM throughout. Further, the Activity result with Vero is given as “Non-Toxic”. The logP in series [1] turned out to be 1.3.

As to `CCCc1cn(CC=C(C)C)nn1`, the IC50 in the series with Trypanosoma cruzi and with Leishmania donovani was above 100 µM throughout. Further, the Activity result in the series on Vero is recorded as “Non-Toxic”. The molecule further gave a logP in series [1] of 2.47.

In the case of `CCCCCc1cn(C/C=C(\C)CCC=C(C)C)nn1`, the values for the IC50 in the series on Trypanosoma cruzi and in the series with Leishmania donovani were 51 µM and 94 µM, respectively. The Activity result with Vero is on record as “Non-Toxic”. This molecule also had a logP in series [1] of 5.45.

Regarding `CCCc1cn(C/C=C(\C)CCC=C(C)C)nn1`, the IC50 in the series with Trypanosoma cruzi came out at 31 µM; in the series on Leishmania donovani, 72 µM. Also, the Activity result with Vero is “Non-Toxic”. In series [1], this molecule displayed a logP of 4.5.

Consider `CCCc1cn(C/C=C(/C)CCC=C(C)C)nn1`, for which the 50% inhibitory concentration (IC50) in the series on Trypanosoma cruzi and in the series on Leishmania donovani was 44 µM each time. Besides, the Activity entry with Vero was “Non-Toxic”. The logP in series [1] is 4.05.

As for `CCCCCc1cn(C/C=C(/C)CCC=C(C)C)nn1`, the figures for the IC50 in the series on Trypanosoma cruzi and with Leishmania donovani were 36 µM and 40 µM, respectively. Further, the Activity result in the series with Vero was “Non-Toxic”. In addition, in series [1], the logP was found to be 5.45.

Take `COC(=O)c1cn(C/C=C(\C)CCC=C(C)C)nn1`: the results for the IC50 in the series on Trypanosoma cruzi and in the series on Leishmania donovani were 87 µM and above 100 µM, respectively. For the same molecule, in the series on Vero, the Activity entry was “Non-Toxic”. The molecule also returned a logP in series [1] of 3.2.

As to `CCCCCc1cn(C/C=C(/C)CC/C=C(\C)CCC=C(C)C)nn1`, the IC50 with Trypanosoma cruzi came out at 18 µM; with Leishmania donovani, 11 µM. Also, the Activity result in the series with Vero was “Non-Toxic”; in series [3], 7%; in series [4], 39%. In addition, the logP in series [1] came to 7.5. Also, the Kd – broadly, the equilibrium constant for the complex coming apart – in series [2] is 7.6 µM.

In the case of `CC(C)=CCC/C(C)=C/Cn1cc(-c2ccccc2)nn1`, the values for the IC50 in the series on Trypanosoma cruzi and with Leishmania donovani were 39 µM and 49 µM, respectively. In the series on Vero, the Activity entry is on record as “Non-Toxic”. The same molecule returned a logP in series [1] of 4.91.

As for `CCCc1cn(C/C=C(\C)CC/C=C(\C)CCC=C(C)C)nn1`, the IC50 with Trypanosoma cruzi is 18 µM; in the series on Leishmania donovani, 51 µM. The figures for the Activity entry (with Vero; in series [3]; in series [4]) were “Non-Toxic”, 27% and 56%, respectively. The same molecule came in with a logP in series [1] of 6.5.

In the case of `CCCCCCCCc1cn(C/C=C(\C)CC/C=C(\C)CCC=C(C)C)nn1`, the IC50 was above 100 µM in the series on Trypanosoma cruzi and 36 µM with Leishmania donovani. In the series on Vero, the Activity result was “Non-Toxic”. Also, the logP in series [1] came out at 8.76.

With `CC(C)=CCC/C(C)=C\Cn1cc(-c2ccccc2)nn1`, the IC50 amounted to 39 µM in the series with Trypanosoma cruzi and 49 µM in the series on Leishmania donovani. In the series with Vero, the Activity entry is “Non-Toxic”. This molecule also yielded a logP in series [1] of 4.91.

For the molecule `COC(=O)c1cn(C/C=C(\C)CC/C=C(\C)CCC=C(C)C)nn1`, the IC50 in the series on Trypanosoma cruzi was determined as 9 µM; in the series with Leishmania donovani it was 31 µM. For the same molecule, the values for the Activity result (with Vero; in series [3]; in series [4]) were “Non-Toxic”, 35% and 63%, respectively. This molecule also came in with a logP in series [1] of 5.25.

As to `O=C(Cn1ccnc1[N+](=O)[O-])NCc1ccccc1` [BENZNIDAZOLE], the logP in series [1] is 0.78.

As to `N=C(N)c1ccc(OCCCCCOc2ccc(C(=N)N)cc2)cc1` [PENTAMIDINE], the logP in series [1] worked out at 1.49.

In the case of `COC(=O)c1cn(C/C=C(/C)CCC=C(C)C)nn1`, the values for the IC50 with Trypanosoma cruzi and with Leishmania donovani were 87 µM and above 100 µM, respectively. Moreover, in the series on Vero, the Activity entry is reported as “Non-Toxic”. For the same molecule, the logP in series [1] stood at 3.2.

Take `CC(C)=CCC/C(C)=C/CC/C(C)=C\Cn1cc(-c2ccccc2)nn1`: the values for the IC50 in the series on Trypanosoma cruzi and in the series on Leishmania donovani were 32 µM and 49 µM, respectively. Besides, the Activity result in the series with Vero is recorded as “Non-Toxic”. The molecule further showed a log partition coefficient (logP) in series [1] of 6.95.

On to `CCCCCc1cn(C/C=C(\C)CC/C=C(\C)CCC=C(C)C)nn1`, for which the figures for the IC50 in the series with Trypanosoma cruzi and with Leishmania donovani were 29 µM and 44 µM, respectively. The Activity result in the series with Vero was “Non-Toxic”; in series [3], 9%; in series [4], 33%. This molecule returned a logP in series [1] of 7.5.

Consider `COC(=O)c1cn(C/C=C(/C)CC/C=C(\C)CCC=C(C)C)nn1`, for which the IC50 stood at 15 µM in the series on Trypanosoma cruzi and 11 µM with Leishmania donovani. The Activity entry in the series with Vero was “Non-Toxic”; in series [3], 26%; in series [4], 59%. The molecule also had a logP in series [1] of 5.25.

As for `CC(C)=CCn1cc(-c2ccccc2)nn1`, the IC50 with Trypanosoma cruzi and with Leishmania donovani was above 100 µM each time. The Activity entry with Vero is given as “Non-Toxic”. This molecule also yielded a logP in series [1] of 2.82.

For the molecule `CCCCCCCCc1cn(C/C=C(\C)CCC=C(C)C)nn1`, the IC50 turned out to be 27 µM in the series with Trypanosoma cruzi and 57 µM in the series on Leishmania donovani. For the same molecule, the Activity result in the series with Vero is “Non-Toxic”. Moreover, the logP in series [1] was determined as 6.92.

Regarding `CCCc1cn(C/C=C(/C)CC/C=C(\C)CCC=C(C)C)nn1`, the IC50 in the series on Trypanosoma cruzi amounted to 17 µM; in the series on Leishmania donovani it was 33 µM. Further, the Activity result was “Non-Toxic” in the series on Vero, 14% in series [3] and 49% in series [4]. For the same molecule, in series [1], the log partition coefficient (logP) was 6.5.

On to `CCCCCCCCc1cn(CC=C(C)C)nn1`, for which the IC50 in the series with Trypanosoma cruzi was 27 µM; in the series with Leishmania donovani, above 100 µM. Further, the Activity entry in the series on Vero is recorded as “Non-Toxic”. The molecule further gave a logP in series [1] of 4.92.

In the case of `CCCCCCCCc1cn(C/C=C(/C)CC/C=C(\C)CCC=C(C)C)nn1`, the values for the IC50 in the series on Trypanosoma cruzi and with Leishmania donovani were above 100 µM and 52 µM, respectively. Besides, the Activity result with Vero was “Non-Toxic”. Further, the logP in series [1] came out at 8.76.
